Results from ChEMBL document CHEMBL5236592, “Induction of Ferroptosis in Glioblastoma and Ovarian Cancers by a New Pyrrole Tubulin Assembly Inhibitor” (J Med Chem, 2022).
Calls of active or inactive are those of the source. No cut-off for these calls is given here.

Key:
T-cell line = assay: Cytotoxicity against human primary T-lymphocytes assessed as reduction in cell viability at 0.1 uM incubated for 48 to 72 hrs by Annexin V- APC/PI staining based flow cytometry analysis; type: toxicity; conditions: time 48-72 hrs
Method in brief: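 T lymphocytes negatively selected from healthy-donor PBMCs isolated by density gradient. Cultured at 1.5 × 10^6/mL with 0.1, 1.0 or 2.5 μM compound, DMSO vehicle or untreated, for 48 or 72 h. Stained with annexin V-APC and propidium iodide; early and late apoptotic fractions counted by flow cytometry.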

U-87MG ATCC [1] = assay: Induction of ferroptosis-mediated antitumor activity against human U-87 MG cells xenografted in BALB/C nu/nu mouse assessed as increase in […] level in tumor at 25 mg/kg, ip administered every 2 days for 40 days by biochemical analysis; type: functional, organism-based; conditions: time 40.0 day
Method in brief: (§1)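 U-87 MG or SKOV-3 sc xenografts (1 × 10^8 cells/mL) in female BALB/c nu/nu mice, 4 per group. Given 25 mg/kg ip in 100 μL every 2 days, or saline. Tumors harvested on day 40 and assayed for LPO, MDA, lactic acid, total glutathione (GSH + GSSG), ATP and Fe2+.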

SK-OV-3 [2] = assay: Induction of ferroptosis-mediated antitumor activity against human SK-OV-3 cells xenografted in BALB/C nu/nu mouse assessed as increase in lactic acid level in tumor at 25 mg/kg, ip administered every 2 days for 40 days by biochemical analysis; type: functional, organism-based; conditions: time 40.0 day; method in brief: as §1
Mus musculus [3] = assay: Upregulation of ENDOG mRNA expression in tumor of BALB/C nu/nu mouse xenografted with human U-87 MG cells at 25 mg/kg, ip administered every 2 days for 40 days by qPCR analysis; type: functional, organism-based; conditions: time 40.0 day
Method in brief: (§2)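 Female BALB/c nu/nu mice bearing sc U-87 MG or SKOV-3 xenografts were dosed ip at 25 mg/kg (100 μL) every 2 days, or given saline, and tumors were taken at day 40. RNA was extracted from about 20 mg of tissue. qPCR ran 40 cycles (95 °C 15 min; 94 °C 20 s; 60 °C 34 s) on a 69-gene panel. Fold change was by 2^–ΔΔCt, with ≥1.5 counted as increased.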

Mus musculus [4] = assay: Upregulation of Nfe2l2 mRNA expression in tumor of BALB/C nu/nu mouse xenografted with human U-87 MG cells at 25 mg/kg, ip administered every 2 days for 40 days by qPCR analysis; type: functional, organism-based; conditions: time 40.0 day
Method in brief: (§3)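 Female BALB/c nu/nu mice, 10 weeks old, 4 per group. Inoculated s.c. with 1 × 10^8 cells/mL of log-phase U-87 MG or SKOV-3 cells. Dosed i.p. with 100 μL at 25 mg/kg every 2 days; controls got 100 μL saline. Tumors harvested on day 40. RNA extracted from about 20 mg of tissue. qPCR panel of 69 genes, 40 cycles (94 °C 20 s, 60 °C 34 s). Analysed by 2–ΔΔCt; fold ≥1.5 taken as increased.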

Mus musculus [5] = assay: Upregulation of Hspb5 mRNA expression in tumor of BALB/C nu/nu mouse xenografted with human U-87 MG cells at 25 mg/kg, ip administered every 2 days for 40 days by qPCR analysis; type: functional, organism-based; conditions: time 40.0 day; method in brief: as §3
Mus musculus [6] = assay: Upregulation of Cbs mRNA expression in tumor of BALB/C nu/nu mouse xenografted with human U-87 MG cells at 25 mg/kg, ip administered every 2 days for 40 days by qPCR analysis; type: functional, organism-based; conditions: time 40.0 day; method in brief: as §2
Mus musculus [7] = assay: Upregulation of Ireb2 mRNA expression in tumor of BALB/C nu/nu mouse xenografted with human U-87 MG cells at 25 mg/kg, ip administered every 2 days for 40 days by qPCR analysis; type: functional, organism-based; conditions: time 40.0 day; method in brief: as §3
Mus musculus [8] = assay: Upregulation of Clsd1 mRNA expression in tumor of BALB/C nu/nu mouse xenografted with human U-87 MG cells at 25 mg/kg, ip administered every 2 days for 40 days by qPCR analysis; type: functional, organism-based; conditions: time 40.0 day; method in brief: as §2
Mus musculus [9] = assay: Upregulation of TFRC mRNA expression in tumor of BALB/C nu/nu mouse xenografted with human SK-OV-3 cells at 25 mg/kg, ip administered every 2 days for 40 days by qPCR analysis; type: functional, organism-based; conditions: time 40.0 day; method in brief: as §3
Mus musculus [10] = assay: Upregulation of Cbs mRNA expression in tumor of BALB/C nu/nu mouse xenografted with human SK-OV-3 cells at 25 mg/kg, ip administered every 2 days for 40 days by qPCR analysis; type: functional, organism-based; conditions: time 40.0 day; method in brief: as §2
Mus musculus [11] = assay: Upregulation of Gss mRNA expression in tumor of BALB/C nu/nu mouse xenografted with human SK-OV-3 cells at 25 mg/kg, ip administered every 2 days for 40 days by qPCR analysis; type: functional, organism-based; conditions: time 40.0 day; method in brief: as §3
Mus musculus [12] = assay: Upregulation of Nf22l2 mRNA expression in tumor of BALB/C nu/nu mouse xenografted with human SK-OV-3 cells at 25 mg/kg, ip administered every 2 days for 40 days by qPCR analysis; type: functional, organism-based; conditions: time 40.0 day; method in brief: as §3
Mus musculus [13] = assay: Upregulation of Gls2 mRNA expression in tumor of BALB/C nu/nu mouse xenografted with human SK-OV-3 cells at 25 mg/kg, ip administered every 2 days for 40 days by qPCR analysis; type: functional, organism-based; conditions: time 40.0 day; method in brief: as §2
Mus musculus [14] = assay: Upregulation of Cisd1 mRNA expression in tumor of BALB/C nu/nu mouse xenografted with human SK-OV-3 cells at 25 mg/kg, ip administered every 2 days for 40 days by qPCR analysis; type: functional, organism-based; conditions: time 40.0 day; method in brief: as §2
U-87MG ATCC [15] = assay: Antitumor activity against human U-87 MG cells xenografted in BALB/C nu/nu mouse assessed as reduction in Ki67 expression in tumor at 25 mg/kg, ip administered every 2 days for 40 days by immunofluoresence staining based assay; type: functional, organism-based; conditions: time 40.0 day
Method in brief: (§4)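 Female BALB/c nu/nu mice, 10 weeks old, 4 per group. Received subcutaneous U-87 MG or SKOV-3 cells (1 × 10^8 cells/mL, harvested in log phase). Dosed ip with 100 μL at 25 mg/kg every 2 days; controls got 100 μL saline on the same schedule. Sacrificed at 40 days; tumors weighed, volume = ab²/2. Tumor sections (6 μm, paraffin) stained by immunofluorescence for Ki67 or CD31 with Alexa Fluor 488 secondary.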

SK-OV-3 [16] = assay: Antitumor activity against human SK-OV-3 cells xenografted in BALB/C nu/nu mouse assessed as reduction in Ki67 expression in tumor at 25 mg/kg, ip administered every 2 days for 40 days by immunofluoresence staining based assay; type: functional, organism-based; conditions: time 40.0 day; method in brief: as §4
SK-OV-3 [17] = assay: Induction of ferroptosis-mediated antitumor activity against human SK-OV-3 cells xenografted in BALB/C nu/nu mouse assessed as reduction in GPX4 protein expression in tumor at 25 mg/kg, ip administered every 2 days for 40 days by immunofluoresence staining based assay; type: functional, organism-based; conditions: time 40.0 day
Method in brief: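 Xenografts of U-87 MG or SKOV-3 (1 × 10^8 cells/mL, sc) in female BALB/c nu/nu mice, 4 per group. Treated ip at 25 mg/kg in 100 μL every 2 days versus saline, tumors collected at day 40. Paraffin sections (6 μm) were blocked at 37 °C for 30 min, then incubated with rabbit anti-GPX4 or anti-FTH1 and then Alexa Fluor 488 anti-rabbit, each for 45 min at 37 °C.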

COc1cc(C(=O)c2cn(-c3ncccn3)cc2-c2ccco2)cc(OC)c1OC
Activity (T-cell line): Non-Toxic
Activity (U-87MG ATCC [1]): Active
Activity (SK-OV-3 [2]): Active
Activity (Mus musculus [3]): Active
Activity (Mus musculus [4]): Active
Activity (Mus musculus [5]): Active
Activity (Mus musculus [6]): Active
Activity (Mus musculus [7]): Active
Activity (Mus musculus [8]): Active
Activity (Mus musculus [9]): Active
Activity (Mus musculus [10]): Active
Activity (Mus musculus [11]): Active
Activity (Mus musculus [12]): Active
Activity (Mus musculus [13]): Active
Activity (Mus musculus [14]): Active
Activity (U-87MG ATCC [15]): Active
Activity (SK-OV-3 [16]): Active
Activity (SK-OV-3 [17]): Active
